From PubChem
The list is not random: actives were taken first. Their share in the collection is about 2.1%.
b-catenin transl – alters nuclear translocation of beta-catenin in HeLa cells. 190,000 tested, 0.3% active. nuclear translocation activity, % at 5 µM. immunofluorescence imaging;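 active = nuclear translocation activity above 50% at 5 µM, with a well cell count of 50 or more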;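 note: per-cell ratio of nuclear to cytoplasmic median beta-catenin stain intensity; plate controls were DMSO negative control for no effect and GSK-3 inhibitor IX positive control for full effect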
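System: HeLa cells, endogenous beta-catenin; compound dosing: 5 µM primary single dose, 0.1% DMSO, 0.02–20 µM confirmation series; incubation: 24 h compound exposure at 37°C, 5% CO2; signal: beta-catenin immunofluorescence imaging with DAPI; evaluation: % activation, nuclear-to-cytoplasmic median beta-catenin signal ratio per cell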
BaF3 tox – reduces parental Ba/F3 cell viability, JAK2V617F counter-screen; CellTiter-Glo ATP luminescence; inhibition, % at 5.6 µM; 220,000 tested, 1.1% active; AID 1486;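 active = inhibition above a per-campaign cutoff, the mean inhibition of all tested compounds plus 3 SD, cut at about 27% in these data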;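 note: 0% = DMSO wells and 100% = JAK Inhibitor I control wells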
KLF5 inh – inhibitors of KLF5 expression. DLD-1 KLF5 promoter-luciferase reporter, luminescence. inhibition, % at 5 µM. 290,000 tested, 0.23% active;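 active = inhibition above a per-plate limit of that plate's mean compound inhibition plus 3 SD, cut at about 60% in these data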;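 note: 0% = DMSO wells and 100% = LY294002 at 200 µM; higher means less KLF5 promoter-driven luciferase light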
IEC-6 cytotox – kills IEC-6 intestinal cells in KLF5 counter-screen; IEC-6 cytotoxicity, luminescence viability; inhibition, % at 5 µM; 290,000 tested, 0.78% active; in the data active = inhibition above about 22%;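 note: 0% = plate median of test compound wells and 100% = cytotoxic reference compound wells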
Ba/F3 V617F tox – loss of viability in JAK2V617F-driven Ba/F3 cells | Ba/F3 EpoR-JAK2V617F viability, ATP luminescence | inhibition, % at 5.6 µM | 220,000 tested, 1.1% active;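 active = inhibition above the campaign mean plus 3 SD over all tested compounds, cut at about 24% in these data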;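 note: cytokine-independent growth of Ba/F3 cells driven by EpoR plus mutant JAK2; 0% = DMSO-treated cells and 100% = JAK inhibitor I control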
MT stabilizer – stabilizes microtubules in HeLa cells; HeLa tubulin immunostaining HCS, 24 h; share of cells brighter than vehicle mean+2SD; % tubulin-high responders, % at 10 µM; 200,000 tested, 0.83% active; AID 2205;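 active = plate Z-score above 3 for both tubulin-high and condensed-nucleus cell shares, with cell loss under 80%, at 10 µM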;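 note: anti alpha tubulin signal scored within the nucleus-defined area of each cell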
Starred values were filed as active, the others as inactive; . = no result shown.

SMILES	b-catenin transl	BaF3 tox	KLF5 inh	IEC-6 cytotox	Ba/F3 V617F tox	MT stabilizer
Cc1cc(Cn2ccnc2)c(C)cc1Cn1ccnc1	-1	2	-13	-1	1	43*
CN(C)c1ccc(/C=C/c2cc[n+](C)cc2)cc1	.	71*	-71	6	94*	3
CCOC(=O)C1CCCN(C(=O)c2ccc(Cn3c(=S)[nH]c4cc(C(=O)OC)ccc4c3=O)cc2)C1 (configuration not stated)	.	4	6	3	1	18*
COc1cc(/C=N/NC(=O)c2[nH]nc3c2CCc2ccccc2-3)ccc1O	34	6	-13	-8	-2	24*
Cc1nn(C)cc1CN1CCCC(C(=O)c2ccc(-c3ccccc3)c(F)c2)C1 (configuration not stated)	1	5	-24	1	2	3
CSc1nsc(/C=C/Nc2ccc(C(=O)O)cc2)c1C#N	-1	4	10	-6	-2	2
C/C(CC(C)(C)C1CCCCC1)=N\NC(N)=S	.	73*	19	8	80*	2
COc1cc2c(cc1O)CC[C@@H]1[C@@H]2CC[C@]2(C)[C@@H](O)CC[C@@H]12	20	78*	57	74*	76*	.
COCCSc1ccccc1C(=O)Nc1ccccc1C#N	-4	4	-39	-4	-1	3
COCCn1c(-c2ccc(Br)cc2)nc2oc3cc(OC)ccc3c(=O)c2c1=O	1	-1	-6	1	-2	.
CC(=O)NC(Cc1cccc(C)c1)C(=O)NC1CCN(C(=O)NCc2ccccc2)CC1 (configuration not stated)	.	.	-6	4	.	.
OC(COc1ccc(CNCCc2ccc(C(F)(F)F)cc2)cc1)CN1CCCCC1 (configuration not stated)	13	103*	-16	99*	102*	4
CC(=O)C1=NN(c2ccccc2)C(c2cccs2)N1c1ccc(N(C)C)cc1 (configuration not stated)	-2	70*	-87	8	81*	3
Cc1ccc(C(OCC(O)CN2CCCCC2)c2ccccc2)cc1 (configuration not stated)	.	.	-3	0	.	.
COC(=O)c1cccc(NS(=O)(=O)c2ccc(OC)cc2)c1C	53*	7	-9	22	1	35*
C=CCCC(=O)Nc1nc(C)c(-c2csc(Nc3cc(Cl)ccc3OC)n2)s1	4	1	-3	-4	-3	54*
CCCC(=O)N1CCN(c2ccc(NC(=O)c3ccc([N+](=O)[O-])o3)cc2Cl)CC1	-2	82*	-41	0	94*	4
COCCNC(=O)CN1CCC(NC(=O)c2ccco2)CC1	0	46*	-23	-3	1	2
Clc1ccc(CN2CCSCC2)c(Cl)c1	.	.	6	1	.	.
O=S(=O)(c1ccc(Br)s1)N1CCC2(CC1)OCCO2	.	.	-8	-1	.	.
CCOC(=O)c1oc2ccc(S(=O)(=O)n3nc(-c4ccccc4)cc3N)cc2c1C	-6	4	-34	-2	-2	1
O=C(O)c1ccc(NC(=O)C2C3CCC(O3)C2C(=O)O)cc1 (configuration not stated)	.	.	-11	9	.	.
CC[C@@H](C)C(NC(=O)OC(C)(C)C)c1cn([C@@H](CCC(=O)OC(C)(C)C)C(=O)N2CCN(C(=O)OC(C)(C)C)CC2)nn1 (some centres not stated)	-2	-6	6	-2	-5	5
Oc1c(C(Nc2cccc(C(F)(F)F)c2)c2cccnc2)ccc2cccnc12 (configuration not stated)	1	3	-7	-2	-3	4
CNc1cc(-n2nc(C)cc2-c2ccccc2)ncn1	0	2	-18	7	-2	1
SMILES	b-catenin transl	BaF3 tox	KLF5 inh	IEC-6 cytotox	Ba/F3 V617F tox	MT stabilizer
CCOc1ccccc1C(=O)NC(C)c1ccc2c(c1)OCO2 (configuration not stated)	20	5	-4	0	4	42*
Cc1ccc(S(=O)(=O)N(CC(=O)N=Nc2c(O)[nH]c3ccccc23)c2cccc(C)c2)cc1	64*	5	5	-2	4	19*
O=S(=O)(c1ccccc1)N1CCN(C(=S)Nc2ccccc2Cl)CC1	.	.	-22	-9	.	.
O=C(Nc1ccc([N+](=O)[O-])cc1)c1ccc(Cn2cc([N+](=O)[O-])cn2)cc1	0	46*	43	12	46*	1
O=C(CSc1nnnn1-c1ccc2c(c1)OCO2)NCc1ccccc1	.	6	-4	10	-4	42*
O=C(Nc1ccncc1)C1COc2ccccc2O1 (configuration not stated)	.	4	1	6	3	3
Oc1ccccc1C1Nc2cccc3cccc(c23)N1	0	0	-19	4	-4	3
O=C(CN1CCN(c2ccc(Cl)cc2[N+](=O)[O-])CC1)N1CCOCC1	-1	0	-27	-3	-4	.
Cc1ccc(C(C)C)c(Oc2nnnn2-c2ccccc2)c1	2	5	-13	4	8	32*
CCCCC(=O)Nc1nc(C)c(-c2csc(Nc3cc(OC)ccc3OC)n2)s1	39	9	8	-7	4	52*
CCCCOc1ccc2c(c1)/C(=C(\C(Cl)=C(Cl)Cl)[N+](=O)[O-])N2	0	3	-12	0	2	9.9*
COc1ccc2nc(NC(=O)c3cccc(OCc4c(C)noc4C)c3)sc2c1	72*	3	-3	6	-1	30*
N=c1ccn(Cc2ccc(Cl)c(Cl)c2)cc1	-3	75*	2	6	89*	4
COc1cc(OC)cc(C(=O)NCC(=O)OCC(=O)/C=C2/N(C)c3ccccc3C2(C)C)c1	4	4	-10	-2	-1	2
O=C(NCc1ccc(Cl)cc1)c1ccc(Br)o1	-4	1	-4	9	3	2
O=C(O)CC(CC(=O)Nc1ccc(-n2ccc(C(F)(F)F)n2)cc1)c1ccccc1 (configuration not stated)	0	0	-14	9	2	.
O=c1nc(SCc2ccccc2Cl)nc(-c2ccc(Cl)cc2)[nH]1	0	0	-14	-3	0	.
CN(C(=O)Nc1cnccc1C(F)(F)F)C1CCCCC1	-2	-2	-5	4	-3	.
COc1ccc(NC(=S)N(C)CC2COc3ccccc3O2)cc1 (configuration not stated)	4	10	-25	5	6	3
COC(=O)c1[nH]c2cc(OC)ccc2c1NC(=O)c1nonc1C	1	3	-13	8	2	37*
Cn1nc(C(=O)Nc2nc3ccccc3[nH]2)ccc1=O	1	10	-47	6	5	2
CCC(Oc1ccccc1)C(=O)O/N=C(\N)c1ccc(OC)c(OC)c1 (configuration not stated)	2	9	-14	0	0	3
O=C1NNC(c2ccccc2)=N/C1=C\c1ccco1	-2	0	-12	-5	-1	.
O=C(N/N=C\c1c(O)ccc2ccccc12)c1ccc(O)cc1	.	.	53	0	.	.
O=C(N/N=C/c1ccc(F)cc1)c1ccc(OCc2ccccc2)cc1	0	49*	-12	-6	4	.
CCC(NC(=O)c1cccc(Cn2cc([N+](=O)[O-])cn2)c1)c1ccc(C(C)C)cc1 (configuration not stated)	-6	5	-3	-6	1	1
NNc1nc2sc3c(c2c(=O)n1Cc1ccccc1)CCC3	-2	34*	17	8	47*	.
